According to ChEMBL document CHEMBL4368886, “Design, synthesis, and biological activity of novel ammonium salts containing sterically hindered phenolic fragment and phosphoryl group” (Medchemcomm, 2018):
≈ marks a conversion by molar mass, not a printed value. Calls of active or inactive are those of the source. The rule behind the calls is not given here.

Experiments:
Escherichia coli [1] = assay: Bactericidal activity against Escherichia coli CDC F-50 measured after 4 hrs; format: functional
In short: (§1)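 Microbicidal (bactericidal/fungicidal) concentration, killing of microbial cells, determined per literature procedures; tests in duplicate, repeated twice.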

Candida albicans [2] = assay: Antimicrobial activity against Candida albicans 855-653 measured after 14 days by two-fold serial dilution method; format: functional
Candida albicans [3] = assay: Bactericidal activity against Candida albicans 855-653 measured after 4 hrs; format: functional; in short: as §1
Staphylococcus aureus [4] = assay: Bactericidal activity against Staphylococcus aureus 209p measured after 4 hrs; format: functional; in short: as §1
Escherichia coli [5] = assay: Antimicrobial activity against Escherichia coli CDC F-50 measured every 24 hrs for 5 days by two-fold serial dilution method; format: functional
Bacillus cereus [6] = assay: Antimicrobial activity against Bacillus cereus ATCC 8035 measured every 24 hrs for 5 days by two-fold serial dilution method; format: functional
Aspergillus niger [7] = assay: Bactericidal activity against Aspergillus niger BKMF-1119 measured after 4 hrs; format: functional, organism-based; in short: as §1
Pseudomonas aeruginosa [8] = assay: Bactericidal activity against Pseudomonas aeruginosa ATCC 9027 measured after 4 hrs; format: functional; in short: as §1
Pseudomonas aeruginosa [9] = assay: Antimicrobial activity against Pseudomonas aeruginosa ATCC 9027 measured every 24 hrs for 5 days by two-fold serial dilution method; format: functional
Bacillus cereus [10] = assay: Bactericidal activity against Bacillus cereus ATCC 8035 measured after 4 hrs; format: functional; in short: as §1
Staphylococcus aureus [11] = assay: Antimicrobial activity against Staphylococcus aureus 209p measured every 24 hrs for 5 days by two-fold serial dilution method; format: functional
[12] = system: Trichophyton mentagrophytes; assay: Antimicrobial activity against Trichophyton mentagrophytes var. gypseum 1773 measured after 14 days by two-fold serial dilution method; format: functional
[13] = system: Trichophyton mentagrophytes var. granulosum; assay: Bactericidal activity against Trichophyton mentagrophytes var. granulosum 1773 measured after 4 hrs; format: functional; in short: as §1
Aspergillus niger [14] = assay: Antimicrobial activity against Aspergillus niger BKMF-1119 measured after 14 days by two-fold serial dilution method; format: functional, organism-based

Row | Structure (SMILES) | MIC (Escherichia coli [1]) | MIC (Candida albicans [2]; 855-653, 336 h) [µM] | MIC (Candida albicans [3]; 855-653, 4 h) [µM] | MIC (Staphylococcus aureus [4]) | MIC (Escherichia coli [5]) | MIC (Bacillus cereus [6]) | MIC (Aspergillus niger [7]) | MIC (Pseudomonas aeruginosa [8]) | MIC (Pseudomonas aeruginosa [9]) | MIC (Bacillus cereus [10]; ATCC 8035, 4 h) [µM] | MIC (Staphylococcus aureus [11]) | MIC [12] | MIC [13] | MIC (Aspergillus niger [14]) | MIC (Bacillus cereus [10]) | MIC (Escherichia coli [1]; CDC F-50, 4 h) [µM] | MIC (Pseudomonas aeruginosa [8]; ATCC 9027, 4 h) [µM] | MIC (Candida albicans [3]) | MIC (Candida albicans [2])
1 | CCOP(=O)(OCC)C(NCCC[N+](C)(C)Cc1ccccc1)c1cc(C(C)(C)C)c(O)c(C(C)(C)C)c1 (centres undefined) | inactive | 199 | 199 | 199 µM | inactive | 24.8 µM | inactive | inactive | inactive | 24.8 | 99.5 µM | inactive | inactive | inactive | – | – | – | – | –
2 | CC[N+](C)(C)CCCNC(c1cc(C(C)(C)C)c(O)c(C(C)(C)C)c1)P(=O)(OC(C)C)OC(C)C (centres undefined) | inactive | 422 | 422 | 105 µM | inactive | 105 µM | inactive | inactive | inactive | 421 | 105 µM | inactive | inactive | inactive | – | – | – | – | –
3 | CCCCCCCC[N+](C)(C)CCNC(=O)CCc1cc(C(C)(C)C)c(O)c(C(C)(C)C)c1 | inactive | 29 | 29 | 29 µM | inactive | 58 µM | inactive | inactive | inactive | 58 | 29 µM | inactive | inactive | inactive | – | – | – | – | –
4 | CCCCCCCCCCCC[N+](C)(C)CCCNC(c1cc(C(C)(C)C)c(O)c(C(C)(C)C)c1)P(=O)(OCC)OCC (centres undefined) | inactive | 44.3 | 44.3 | 22 µM | inactive | 177 µM | inactive | inactive | inactive | 177 | 22 µM | inactive | inactive | inactive | – | – | – | – | –
5 | CCCCCCCC[N+](C)(C)CCCNC(=O)CCc1cc(C(C)(C)C)c(O)c(C(C)(C)C)c1 | inactive | 28 | 56.3 | 28 µM | inactive | 28.1 µM | inactive | inactive | inactive | 28.1 | 28 µM | inactive | inactive | inactive | – | – | – | – | –
6 | CC[N+](C)(C)CCCNC(=O)CCc1cc(C(C)(C)C)c(O)c(C(C)(C)C)c1 | inactive | 265 | 265 | inactive | inactive | inactive | inactive | inactive | inactive | – | inactive | inactive | inactive | inactive | inactive | – | – | – | –
7 | CCCCCCCCCC[N+](C)(C)CCNC(=O)CCc1cc(C(C)(C)C)c(O)c(C(C)(C)C)c1 | – | 3.3 | 6.9 | 1.6 µM | 27.4 µM | 6.8 µM | inactive | – | 27.4 µM | 55 | 1.6 µM | inactive | inactive | inactive | – | 55 | 55 | – | –
8 | CC(C)OP(=O)(OC(C)C)C(NCC[N+](C)(C)Cc1ccccc1)c1cc(C(C)(C)C)c(O)c(C(C)(C)C)c1 (centres undefined) | inactive | 195 | – | 97.3 µM | inactive | 48.8 µM | inactive | inactive | inactive | 48.8 | 24.3 µM | inactive | inactive | inactive | – | – | – | inactive | –
9 | CCCCCCCCCCCC[N+](C)(C)CCCNC(=O)CCc1cc(C(C)(C)C)c(O)c(C(C)(C)C)c1 | inactive | – | – | 102 µM | inactive | 206 µM | inactive | inactive | inactive | 206 | 102 µM | inactive | inactive | inactive | – | – | – | inactive | inactive
10 | O=C(N[C@H](CO)[C@H](O)c1ccc([N+](=O)[O-])cc1)C(Cl)Cl [CHLORAMPHENICOL] | – | – | – | – | 386 µM (≈ 125 µg/mL) | 193 µM (≈ 62.4 µg/mL) | – | – | – | – | 193 µM (≈ 62.4 µg/mL) | – | – | – | – | – | – | – | –
